Assay results published in ChEMBL document CHEMBL1152831, “Synthesis and pharmacological screening of derivatives of isoxazolo[4,5-d]pyrimidine” (2008).

Assays:
Format in all cases: functional
[1] = tested on: CCRF-CEM; experiment: Antitumor activity against human CCRF-CEM cells
[2] = tested on: K562; experiment: Antitumor activity against human K562 cells
[3] = tested on: MOLT-4; experiment: Antitumor activity against human MOLT4 cells
[4] = tested on: HOP-92; experiment: Antitumor activity against human HOP92 cells
[5] = tested on: NCI-H522; experiment: Antitumor activity against human NCI-H522 cells
[6] = tested on: HCC 2998; experiment: Antitumor activity against human HCC2998 cells
[7] = tested on: HCT-15; experiment: Antitumor activity against human HCT15 cells
[8] = tested on: SF-539; experiment: Antitumor activity against human SF539 cells
[9] = tested on: U-251; experiment: Antitumor activity against human U251 cells
[10] = tested on: LOX IMVI; experiment: Antitumor activity against human LOXIMVI cells
[11] = tested on: SK-MEL-2; experiment: Antitumor activity against human SK-MEL-2 cells
[12] = tested on: CAKI-1; experiment: Antitumor activity against human Caki1 cells
[13] = tested on: Mus musculus; experiment: Effect on humoral immune response in sheep red blood cells-immunized CBA mouse spleen assessed as number of antibody forming unit per 10^6 viable cells at 10 ug, ip by local hemolysis assay
Outline: (§1)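 Male and female CBA mice, 12 weeks old, immunized i.p. with 0.2 mL of 5% SRBC in 0.9% NaCl. Compounds (DMSO stock diluted in saline) were given i.p. 2 h later; controls received saline or diluted DMSO. Spleens were taken on day 4 and antibody-forming cells counted by local hemolysis assay per 10⁶ viable splenocytes. Mean of 5 mice per group ±SE, t-test.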

[14] = tested on: Mus musculus; experiment: Effect on humoral immune response in sheep red blood cells-immunized CBA mouse spleen assessed as number of antibody forming unit per 10^6 viable cells at 100 ug, ip by local hemolysis assay; outline: as §1
[15] = tested on: Mus musculus; experiment: Effect on delayed type hypersensitivity in sheep red blood cells-immunized CBA mouse assessed as foot-pad edema at 10 ug, ip
Outline: (§2)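 Male and female CBA mice, 12 weeks old, sensitized i.v. with 10⁵ SRBCs in 0.2 mL. Compounds were dissolved in DMSO, then diluted in 0.9% NaCl, and given i.p. 2 h later. Controls received saline or diluted DMSO. On day 4, 10⁸ SRBCs in 0.05 mL were injected into the hind footpads. Footpad edema was measured by callipers 24 h later, minus the naive-mouse background. Mean ±SE, t-test.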

[16] = tested on: Mus musculus; experiment: Effect on delayed type hypersensitivity in sheep red blood cells-immunized CBA mouse assessed as foot-pad edema at 100 ug, ip; outline: as §2
[17] = tested on: Splenocyte; experiment: Effect on cancavalin-A-induced proliferation in mouse splenocytes at 1 ug/ml assessed as proliferation rate by MTT assay
Outline: (§3)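 Splenocytes from CBA mice were pressed through a screen into Hank's medium. Erythrocytes were lysed with 0.83% NH4Cl, cells washed twice and passed through cotton wool to remove dead cells. They were resuspended in RPMI 1640 with 10% FCS, L-glutamine, pyruvate and antibiotics. 2×10⁵ cells per well, Con A at 2.5 final, compounds across 0.1–10. After 3 days, MTT read as OD 550/630 nm. Mean of quadruplicate wells ±SE, Student's t-test.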

[18] = tested on: Splenocyte; experiment: Effect on cancavalin-A-induced proliferation in mouse splenocytes at 0.1 ug/ml assessed as proliferation rate by MTT assay; outline: as §3
[19] = tested on: Splenocyte; experiment: Effect on cancavalin-A-induced proliferation in mouse splenocytes at 10 ug/ml assessed as proliferation rate by MTT assay; outline: as §3
[20] = read-out: Log10GI50 (converted)
[21] = read-out: Log10LC50 (converted)

With `Nc1c(-c2nnco2)noc1C(=O)c1ccccc1` the GI50 [1, 20] was 18.2 µM, the CC50 [1, 21] was > 100 µM and the TGI ([1]; read-out: Log10TGI (converted)) was > 100 µM. For the same compound, the GI50 [2, 20] was 57.5 µM, the CC50 [2, 21] was > 100 µM and the TGI ([2]; read-out: Log10TGI (converted)) was > 100 µM. For the same compound, the GI50 [3, 20] was 56.2 µM, the CC50 [3, 21] was > 100 µM and the TGI ([3]; read-out: Log10TGI (converted)) was > 100 µM. For the same compound, the GI50 [4, 20] was 30.9 µM, the CC50 [4, 21] was > 100 µM and the TGI ([4]; read-out: Log10TGI (converted)) was 97.7 µM. The GI50 [5, 20] was 33.9 µM, the CC50 [5, 21] was > 100 µM and the TGI ([5]; read-out: Log10TGI (converted)) was > 100 µM. For the same compound, the GI50 [6, 20] was 26.9 µM, the CC50 [6, 21] was > 100 µM and the TGI ([6]; read-out: Log10TGI (converted)) was 95.5 µM. The GI50 [7, 20] was 29.5 µM, the CC50 [7, 21] was > 100 µM and the TGI ([7]; read-out: Log10TGI (converted)) was > 100 µM. The GI50 [8, 20] was 2.75 µM, the CC50 [8, 21] was 64.6 µM and the TGI ([8]; read-out: Log10TGI (converted)) was 22.4 µM. For the same compound, the GI50 [9, 20] was 16.2 µM, the CC50 [9, 21] was > 100 µM and the TGI ([9]; read-out: Log10TGI (converted)) was 69.2 µM. The GI50 [10, 20] was 28.8 µM, the CC50 [10, 21] was > 100 µM and the TGI ([10]; read-out: Log10TGI (converted)) was > 100 µM. For the same compound, the GI50 [11, 20] was 33.1 µM, the CC50 [11, 21] was > 100 µM and the TGI ([11]; read-out: Log10TGI (converted)) was > 100 µM. The GI50 [12, 20] was 21.9 µM, the CC50 [12, 21] was > 100 µM and the TGI ([12]; read-out: Log10TGI (converted)) was > 100 µM.
`Cc1nc(-c2ccccc2)c2onc(-c3nnc(C(=O)NCc4cccnc4)o3)c2n1` showed an Activity [13] of 1660, an Activity [14] of 545 and an Activity [15] of 5.9. For the same compound, the Activity [16] was 3.5, the OD [17] was 0.479 and the OD [18] was 0.483. For the same compound, the OD [19] was 0.482.
`Nc1c(-c2nnc(C(=O)NCc3ccncc3)o2)noc1C(=O)c1ccccc1` gave an Activity [13] of 1361, an Activity [14] of 574 and an Activity [15] of 7.9. It also gave an Activity [16] of 4.9, an OD [17] of 0.401 and an OD [18] of 0.442. The OD [19] was 0.371.
For `C/C=C/C[C@@H](C)[C@@H](O)[C@H]1C(=O)N[C@@H](CC)C(=O)N(C)CC(=O)N(C)[C@@H](CC(C)C)C(=O)N[C@@H](C(C)C)C(=O)N(C)[C@@H](CC(C)C)C(=O)N[C@@H](C)C(=O)N[C@H](C)C(=O)N(C)[C@@H](CC(C)C)C(=O)N(C)[C@@H](CC(C)C)C(=O)N(C)[C@@H](C(C)C)C(=O)N1C` [CYCLOSPORINE], the Activity [13] was 1617, the Activity [14] was 953 and the Activity [15] was 6.1. For the same compound, the OD [17] was 0.046, the OD [18] was 0.07 and the OD [19] was 0.001.
